Experimental data from BindingDB's records for doi:10.1021/ml100053y (2010).

Biological target: T1, 5-hydroxytryptamine receptor 1A (Homo sapiens, UniProt P08908)
T1 sequence (P08908 whole entry): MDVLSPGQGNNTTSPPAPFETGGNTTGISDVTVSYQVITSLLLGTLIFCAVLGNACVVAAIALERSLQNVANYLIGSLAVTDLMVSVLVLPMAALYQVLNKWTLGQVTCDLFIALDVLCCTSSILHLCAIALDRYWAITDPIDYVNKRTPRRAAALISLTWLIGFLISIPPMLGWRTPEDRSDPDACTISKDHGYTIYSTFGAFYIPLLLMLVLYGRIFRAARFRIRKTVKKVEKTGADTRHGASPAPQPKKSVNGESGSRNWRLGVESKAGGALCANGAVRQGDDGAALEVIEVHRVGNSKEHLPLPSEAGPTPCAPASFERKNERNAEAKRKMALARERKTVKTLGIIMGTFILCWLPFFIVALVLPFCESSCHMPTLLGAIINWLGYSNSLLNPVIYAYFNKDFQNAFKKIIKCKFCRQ
Test: Displacement of [3H]8-OH-DPAT from human 5HT1A receptor expressed in EBNA gene-positive HEK293 cells after 120 mins
Outline: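 Radioligand competition binding with [3H]-8-hydroxy-DPAT on membranes from transfected HEK-293 EBNA cells expressing h5-HT1AR. Buffer was 50 mM Tris-HCl, 0.5 mM MgSO4, pH 7.4. Ki was obtained from IC50 by the Cheng-Prusoff equation. Values are means ± SEM of 2–4 independent experiments, each run in triplicate.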

Structure (SMILES) | Ki [nM]
O=c1n(CCCCN2CCN(c3cccc4ccccc34)CC2)c(O)c2n1CCC2 [2-[4-(4-Naphthalen-1-yl-piperazin-1-yl)-butyl]-tetrahydro-pyrrolo[1,2-c]imidazole-1,3-dione] | 2.4
CN(C)S(=O)(=O)c1ccc2cccc(N3CCN(CCCCn4c(O)c5n(c4=O)CCC5)CC3)c2c1 [8-{4-[4-(1,3-Dioxotetrahydro-1H-pyrrolo[1,2-c]imidazol-2(3H)-yl)butyl]piperazin-1-yl}-N,N-dimethylnaphthalene-2-sulfonamide] | 2.4
